Experimental data pooled from the literature.
Each line is one published result; the experiments were not run side by side.

CC[C@H](C)[C@H](NC(=O)[C@H](CCCNC(=N)N)NC(=O)[C@H](CC(C)C)NC(=O)[C@@H](N)CCCNC(=N)N)C(=O)N[C@@H](CCC(N)=O)C(=O)N[C@@H](CCCNC(=N)N)C(=O)N[C@@H](CCCNC(=N)N)C(=O)N[C@@H](CCCNC(=N)N)C(=O)N[C@@H](Cc1ccccc1)C(=O)N[C@@H](CCCNC(=N)N)C(=O)N[C@@H](CCCCN)C(=O)N[C@@H](CCCCN)C(=O)NCC(N)=O  IC50 (A549; cell growth or viability, MTT; 24 h): > 500 µM
Cc1cc(=O)oc2cc(OCCCC[Se]C#N)ccc12  GI50 (A549; cell growth or viability, SRB): 0.78 µM
O=c1cc(CSc2ccc(N=Cc3ccccc3)cc2)occ1O  IC50 (ABTS scavenging, absorbance): 0.04 µM
CCOc1ccc(Nc2c3c(nc4ccccc24)CCC3)cc1  inhibition (Leishmania donovani; parasite growth; 8 µM, intracellular, amastigote): 69%
CC[C@H](C)[C@H](NC(=O)[C@H](CCCCN)NC(=O)[C@H](CCCCN)NC(=O)[C@H](CCCCN)NC(=O)[C@H](CC(C)C)NC(=O)[C@H](CCCNC(=N)N)NC(=O)[C@H](CCCCN)NC(=O)[C@@H](N)CC(C)C)C(=O)N[C@@H](CCCCN)C(=O)N[C@@H](CCCCN)C(=O)N[C@@H](CC(C)C)C(=O)N[C@@H](CC(C)C)C(=O)N[C@@H](CCCCN)C(N)=O  IC50 (A549; cell growth or viability, MTT; 24 h): 164 µM
N#C[Se]Cc1cc(=O)oc2cc(O)ccc12  GI50 (A549; cell growth or viability, SRB): 28 µM
O=c1cc(CSc2ccc(N=Cc3ccccc3[N+](=O)[O-])cc2)occ1O  IC50 (ABTS scavenging, absorbance): 42.6 µM
N.N.[Cl][Pt][Cl]  inhibition (WSU-NHL; cell growth or viability, ATP luminescence; 10 µM, 72 h): 100%
O=c1cc(CSc2ccc(N=Cc3ccccc3C(F)(F)F)cc2)occ1O  IC50 (ABTS scavenging, absorbance): 39.8 µM
O=C(Nc1ccc(Cl)cc1)Nc1cccc(-c2cn(Cc3ccc(Br)cc3)nn2)c1  viability (A549; cell growth or viability, CCK-8; 50 µM, 72 h): 123%
c1ccc(Oc2ccc(Nc3c4c(nc5ccccc35)CCC4)cc2)cc1  inhibition (Leishmania donovani; parasite growth; 33.33 µM, promastigote): 91%
CC(C)(C)c1cccc(C=Nc2ccc(SCc3cc(=O)c(O)co3)cc2)c1  IC50 (ABTS scavenging, absorbance): 15 µM
